# pIC50: −log10 of the molar value.
# Molecular target: T1, P2X purinoceptor 7 (Homo sapiens, UniProt Q99572)
# T1 sequence (Q99572 whole entry): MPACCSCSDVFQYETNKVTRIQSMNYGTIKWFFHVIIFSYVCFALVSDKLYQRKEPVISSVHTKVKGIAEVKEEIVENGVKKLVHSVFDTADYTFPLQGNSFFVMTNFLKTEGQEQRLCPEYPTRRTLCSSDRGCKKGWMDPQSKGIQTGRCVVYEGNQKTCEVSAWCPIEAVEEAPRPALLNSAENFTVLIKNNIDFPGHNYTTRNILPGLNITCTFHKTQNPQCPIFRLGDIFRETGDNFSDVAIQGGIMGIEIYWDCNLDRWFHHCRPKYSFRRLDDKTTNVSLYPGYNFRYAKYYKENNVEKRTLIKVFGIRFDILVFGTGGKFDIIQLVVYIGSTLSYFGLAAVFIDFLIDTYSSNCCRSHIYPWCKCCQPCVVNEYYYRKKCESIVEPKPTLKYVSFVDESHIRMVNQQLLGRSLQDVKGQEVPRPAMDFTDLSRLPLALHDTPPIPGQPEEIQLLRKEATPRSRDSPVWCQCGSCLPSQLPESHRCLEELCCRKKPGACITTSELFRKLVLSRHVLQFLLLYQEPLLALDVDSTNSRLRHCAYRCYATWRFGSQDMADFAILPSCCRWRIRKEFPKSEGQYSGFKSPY
# Assay: Antagonist activity at human P2X7 receptor expressed in HEK293 cells assessed as inhibition of BzATP-induced ethidium bromide uptake after 2 hrs by fluorescence assay
# Type: cell-based
# Summary of the method: (§1)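 HEK293 cells stably carrying hP2X7 (pcDNA3.1 plasmid, Lipofectamine transfection) grown in DMEM/10% FBS, 2 mM glutamine, antibiotics, 37 °C, 5% CO2. Cells at 2.5 x 10^6/mL in pH 7.4 HEPES buffer with sucrose or NaCl, given compound plus BzATP, 2 h at 37 °C. Ethidium read at ex 530/em 590 nm as % of BzATP-only uptake. IC50 by nonlinear regression, 3-6 experiments.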
row,SMILES,pIC50
1,O=C(NNc1ccc(C(F)(F)F)cc1Cl)C12C3C=CC4C3C3C(C=CC31)C42,5.81
2,O=C(NNc1ccccc1Cl)C12C3CCC4C3C3C(CCC31)C42,6.03
3,O=C(NNc1ccccc1C(F)(F)F)C12C3CCC4C3C3C(CCC31)C42,6.44
4,CC12CC3CC1(C)CC3(C(=O)NNc1ccccc1Cl)C2,7.74
5,CN([C@@H](Cc1ccc(OS(=O)(=O)c2cccc3cnccc23)cc1)C(=O)N1CCN(c2ccccc2)CC1)S(=O)(=O)c1cccc2cnccc12,7.02
6,O=C(NNc1ccccc1C(F)(F)F)C12C3C=CC4C3C3C(C=CC31)C42,6.88
7,O=C(NNc1ccccc1Cl)C12C3C=CC4C3C3C(C=CC31)C42,7.02

# Molecular target: T2, P2X purinoceptor 7 (Homo sapiens) (UniProt Q99572)
# T2 sequence (whole entry): T1 sequence (Q99572 whole entry)
# Assay: Antagonist activity at human P2X7 receptor expressed in HEK293 cells assessed as inhibition of BzATP-induced ethidium bromide uptake at 10 uM after 2 hrs by fluorescence assay relative to control
# Type: cell-based
# Summary of the method: as §1
row,SMILES,inhibition
1,O=C1C2C3C=CC(C4CC34)C2C(=O)N1Nc1ccccc1 (configuration not stated),< 20%
2,O=C(NNc1ccc(C(F)(F)F)cc1)C12C3CCC4C3C3C(CCC31)C42,< 20%
3,O=C(NNc1ccc(C(F)(F)F)cc1)C12C3C=CC4C3C3C(C=CC31)C42,< 20%
4,O=C1C2C3C=CC(C4CC34)C2C(=O)N1Nc1ccccc1Cl (configuration not stated),< 20%
5,O=C1C2C3C=CC(C4CC34)C2C(=O)N1Nc1ccccc1F (configuration not stated),< 20%

# From ChEMBL document CHEMBL4000240, “Escape from adamantane: Scaffold optimization of novel P2X7 antagonists featuring complex polycycles” (Bioorg Med Chem Lett, 2017)
